From publication PMC2884008 (Chemistry & biology, 2010)
“Also recorded” adds a separate entry of the source. Where two headings read alike, the source gives them in different places. One block for each molecule: values may come before it.

What was measured:
p300 HAT = molecular target: T1, p300 HAT (Homo sapiens, UniProt Q09472, DEL1529-1560/M1652G); assay: direct radioactive 14C-acetyl-CoA transfer p300 HAT assay; type: biochemical; settings: for p300 HAT inhibition, in words: analogs compared with C646
T1 sequence (Q09472 with tags, fused parts or gaps DEL1529-1560/M1652G limits assumed): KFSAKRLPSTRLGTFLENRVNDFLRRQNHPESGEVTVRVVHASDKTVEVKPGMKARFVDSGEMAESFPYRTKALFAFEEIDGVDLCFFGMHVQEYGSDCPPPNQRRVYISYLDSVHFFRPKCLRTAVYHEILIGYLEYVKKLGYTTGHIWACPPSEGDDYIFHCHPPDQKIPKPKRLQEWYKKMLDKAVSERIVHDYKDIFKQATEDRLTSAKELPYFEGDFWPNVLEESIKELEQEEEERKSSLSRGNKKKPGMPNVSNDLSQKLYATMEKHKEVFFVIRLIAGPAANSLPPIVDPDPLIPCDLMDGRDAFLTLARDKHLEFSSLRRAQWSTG

[1] = test system: three melanoma and three non-small cell lung cancer lines; assay: 3H-thymidine incorporation in cancer cell line panel; type: cell-based, human; settings: 24 h
How it was run: (§1)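 Melanoma lines were grown in DMEM and NSCLC lines in RPMI 1640, both with 10% FBS, pen-strep and L-glutamine. About 5000 cells/well at ~60% sub-confluence were attached at 37°C, then exposed 24 h with DMSO at 0.2% in every condition. 3H-thymidine was added at 10 μCi/ml final for 5 h; cells were harvested onto filters and counted. Triplicates; counts normalized to pre-treatment counts.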

[2] = molecular target: Rtt109 histone acetyltransferase (Saccharomyces cerevisiae, UniProt Q07794); assay: direct radioactive HAT assay with Rtt109/Vps75 complex; type: biochemical; settings: compound at 10 μM
Rtt109 histone acetyltransferase, sequence (Q07794 whole entry): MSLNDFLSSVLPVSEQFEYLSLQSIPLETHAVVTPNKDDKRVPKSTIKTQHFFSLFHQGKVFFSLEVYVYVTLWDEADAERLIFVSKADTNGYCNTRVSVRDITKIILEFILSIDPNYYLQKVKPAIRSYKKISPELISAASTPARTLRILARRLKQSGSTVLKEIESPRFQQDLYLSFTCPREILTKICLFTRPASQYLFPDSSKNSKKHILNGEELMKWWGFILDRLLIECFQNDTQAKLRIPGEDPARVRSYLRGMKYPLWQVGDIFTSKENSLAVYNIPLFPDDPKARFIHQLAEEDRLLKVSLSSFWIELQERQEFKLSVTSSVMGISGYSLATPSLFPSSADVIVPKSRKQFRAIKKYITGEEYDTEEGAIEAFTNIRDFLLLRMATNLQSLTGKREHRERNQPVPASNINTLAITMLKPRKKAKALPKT
Rtt109 histone acetyltransferase, sequence (P53853 whole entry partner): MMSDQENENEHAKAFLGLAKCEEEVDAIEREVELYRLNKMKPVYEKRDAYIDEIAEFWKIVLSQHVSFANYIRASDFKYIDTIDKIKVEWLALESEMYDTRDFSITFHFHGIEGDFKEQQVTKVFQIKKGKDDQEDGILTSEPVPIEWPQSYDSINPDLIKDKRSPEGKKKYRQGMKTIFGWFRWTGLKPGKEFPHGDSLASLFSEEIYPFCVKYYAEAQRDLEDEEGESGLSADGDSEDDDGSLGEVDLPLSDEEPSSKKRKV
How it was run: (§2)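 Enzyme: Rtt109/Vps75 70 ng, yGcn5 15 ng, SAS 300 ng, hMOZ 1 μg. After 10 min at 30°C, reactions were started with 20 μM 12C/14C-AcCoA (1:1) and run 2–4 min. Product was resolved by Tris-Tricine SDS-PAGE and quantified by autoradiography. Duplicates.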

WM983A cells = assay: global histone H3 acetylation in WM983A cells by western blotting; type: cell-based, human; settings: 6 h, increasing concentrations
[3] = test system: C3H 10T1/2 mouse fibroblasts; assay: histone acetylation in mouse cells, western blots of SDS and acid-urea gels; type: cell-based
How it was run: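 C3H 10T1/2 fibroblasts were grown in DMEM/10% FCS at 37°C, 6% CO2, then made quiescent in 0.5% FCS for 18–20 h. TSA at 33 nM was added for the final 30 min where used. Histones were acid-extracted, run on SDS and acid-urea gels and western blotted.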

WM35 = assay: cell cycle analysis by propidium iodide FACS, WM35; type: cell-based, human; settings: 20 μM, 24 h
How it was run: (§3)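 Cells were exposed to 20 μM test compound or DMSO for 24 h. More than 10^6 cells were fixed in 70% ethanol at 4°C for ≥2 h, rehydrated in PBS and stained 20 min at 37°C with PI in 0.1% Triton X-100/PBS containing RNase A. DNA content was read by flow cytometry, and the S-phase fraction was taken as the read-out.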

p300 HAT mutant W1466F = assay: C646 inhibition of p300 HAT mutant W1466F; type: biochemical; settings: Ki = IC50/(S/Km+1)
p300 HAT mutant R1410A = assay: C646 inhibition of p300 HAT mutant R1410A; type: biochemical; settings: Ki = IC50/(S/Km+1)
[4] = molecular target: PCAF histone acetyltransferase (Homo sapiens, UniProt Q92831); assay: coupled spectrophotometric PCAF assay; type: biochemical; settings: compound at 10 μM
PCAF histone acetyltransferase, sequence (Q92831 493-658 limits assumed): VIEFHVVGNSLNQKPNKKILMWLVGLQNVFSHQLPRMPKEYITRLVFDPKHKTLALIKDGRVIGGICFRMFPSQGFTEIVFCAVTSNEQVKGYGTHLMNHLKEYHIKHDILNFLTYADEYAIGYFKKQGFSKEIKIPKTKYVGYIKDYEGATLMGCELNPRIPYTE

[5] = molecular target: serotonin N-acetyltransferase (Ovis aries, UniProt Q29495); assay: coupled spectrophotometric AANAT assay; type: biochemical; settings: compound at 10 μM
serotonin N-acetyltransferase, sequence (Q29495 whole entry): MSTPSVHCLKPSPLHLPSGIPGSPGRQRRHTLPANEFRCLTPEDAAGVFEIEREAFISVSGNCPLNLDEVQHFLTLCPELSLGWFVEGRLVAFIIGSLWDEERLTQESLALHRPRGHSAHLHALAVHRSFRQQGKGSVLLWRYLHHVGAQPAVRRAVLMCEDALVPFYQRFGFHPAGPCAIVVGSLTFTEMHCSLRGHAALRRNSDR

melanoma line WM983A = assay: 3H-thymidine incorporation in WM983A; type: cell-based, human; settings: 24 h
How it was run: as §1

WM983A = assay: cell cycle analysis by propidium iodide FACS, WM983A; type: cell-based, human; settings: 20 μM, 24 h
How it was run: as §3

[6] = test system: immortalized murine fibroblast cell line, NIH3T3; assay: 3H-thymidine incorporation in NIH3T3; type: cell-based; settings: 20 μM
p300 HAT mutant T1411A = assay: C646 inhibition of p300 HAT mutant T1411A; type: biochemical; settings: Ki = IC50/(S/Km+1)
[7] = thiol adduct formation by NMR and chromatography; type: physicochemical; settings: buffer conditions of the enzyme assay
melanoma line WM35 = assay: 3H-thymidine incorporation in WM35; type: cell-based, human; settings: C646 10 μM or Lys-CoA-Tat 25 μM, 24 h
How it was run: as §1

lung cancer line H23 = assay: 3H-thymidine incorporation in H23; type: cell-based, human; settings: C646 10 μM or Lys-CoA-Tat 25 μM, 24 h
How it was run: as §1

[8] = molecular target: GCN5 histone acetyltransferase (Saccharomyces cerevisiae, UniProt Q03330); assay: direct radioactive HAT assay with yeast GCN5; type: biochemical; settings: compound at 10 μM
GCN5 histone acetyltransferase, sequence (Q03330 whole entry): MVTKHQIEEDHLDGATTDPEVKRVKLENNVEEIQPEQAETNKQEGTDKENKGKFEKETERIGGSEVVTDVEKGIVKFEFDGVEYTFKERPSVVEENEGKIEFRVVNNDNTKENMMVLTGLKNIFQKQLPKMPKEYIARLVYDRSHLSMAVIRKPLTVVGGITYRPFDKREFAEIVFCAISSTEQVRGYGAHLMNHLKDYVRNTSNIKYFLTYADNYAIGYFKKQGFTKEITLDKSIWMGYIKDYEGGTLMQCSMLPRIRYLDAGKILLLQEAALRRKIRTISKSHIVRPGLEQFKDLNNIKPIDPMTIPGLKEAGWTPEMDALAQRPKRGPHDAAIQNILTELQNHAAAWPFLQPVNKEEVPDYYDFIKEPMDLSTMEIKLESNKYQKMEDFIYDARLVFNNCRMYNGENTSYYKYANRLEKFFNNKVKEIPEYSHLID
How it was run: as §2

p300 HAT mutant Y1467F = assay: C646 inhibition of p300 HAT mutant Y1467F; type: biochemical; settings: Ki = IC50/(S/Km+1)
[9] = molecular target: MOZ histone acetyltransferase (Homo sapiens, UniProt Q92794); assay: direct radioactive HAT assay with hMOZ; type: biochemical; settings: compound at 10 μM
MOZ histone acetyltransferase, sequence (Q92794 497-780 limits assumed): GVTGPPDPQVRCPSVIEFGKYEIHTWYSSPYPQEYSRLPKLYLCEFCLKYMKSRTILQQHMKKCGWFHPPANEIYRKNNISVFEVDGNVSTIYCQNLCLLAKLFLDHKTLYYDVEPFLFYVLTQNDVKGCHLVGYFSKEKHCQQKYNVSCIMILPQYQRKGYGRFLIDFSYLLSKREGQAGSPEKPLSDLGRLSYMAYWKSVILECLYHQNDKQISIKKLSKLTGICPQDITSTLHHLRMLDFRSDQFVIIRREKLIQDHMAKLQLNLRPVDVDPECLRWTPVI
How it was run: as §2

[10] = molecular target: Sas histone acetyltransferase (Saccharomyces cerevisiae, UniProt P40963); assay: direct radioactive HAT assay with SAS complex; type: biochemical; settings: compound at 10 μM
Sas histone acetyltransferase, sequence (P40963 whole entry): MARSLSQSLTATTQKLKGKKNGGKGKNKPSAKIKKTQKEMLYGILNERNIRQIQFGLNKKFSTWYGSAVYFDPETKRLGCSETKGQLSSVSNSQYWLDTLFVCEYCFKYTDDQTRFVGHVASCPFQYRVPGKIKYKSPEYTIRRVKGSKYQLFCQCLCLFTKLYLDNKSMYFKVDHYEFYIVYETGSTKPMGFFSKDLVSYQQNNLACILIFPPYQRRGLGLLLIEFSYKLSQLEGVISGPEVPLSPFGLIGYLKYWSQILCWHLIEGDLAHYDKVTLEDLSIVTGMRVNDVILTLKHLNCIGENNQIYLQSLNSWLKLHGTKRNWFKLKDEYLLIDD
Sas histone acetyltransferase, sequence (Q04003 whole entry partner): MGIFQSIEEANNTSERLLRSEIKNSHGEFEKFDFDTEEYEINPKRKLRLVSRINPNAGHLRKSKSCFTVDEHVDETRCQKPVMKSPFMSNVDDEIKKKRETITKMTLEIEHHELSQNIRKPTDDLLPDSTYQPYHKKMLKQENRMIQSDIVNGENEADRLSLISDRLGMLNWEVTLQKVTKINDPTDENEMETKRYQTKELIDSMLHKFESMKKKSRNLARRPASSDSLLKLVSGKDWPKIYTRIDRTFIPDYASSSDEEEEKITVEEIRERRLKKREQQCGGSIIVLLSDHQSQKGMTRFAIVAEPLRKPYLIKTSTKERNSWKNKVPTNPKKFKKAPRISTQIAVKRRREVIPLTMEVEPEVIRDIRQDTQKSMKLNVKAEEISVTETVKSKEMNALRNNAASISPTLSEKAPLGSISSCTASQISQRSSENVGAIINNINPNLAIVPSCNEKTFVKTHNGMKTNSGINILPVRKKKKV
Sas histone acetyltransferase, sequence (Q99314 whole entry partner): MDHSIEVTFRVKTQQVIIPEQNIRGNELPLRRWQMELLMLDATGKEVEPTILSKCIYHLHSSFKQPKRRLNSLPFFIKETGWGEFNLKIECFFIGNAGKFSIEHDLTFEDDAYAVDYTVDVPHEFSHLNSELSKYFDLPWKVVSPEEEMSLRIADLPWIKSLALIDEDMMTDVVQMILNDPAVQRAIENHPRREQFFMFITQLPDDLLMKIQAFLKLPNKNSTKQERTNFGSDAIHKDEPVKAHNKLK
How it was run: as §2

p300/CBP HAT [11] = settings: read-out: Ki for p300/CBP HAT, cited from earlier work
p300/CBP HAT [12] = assay: p300 HAT inhibition, literature values; type: biochemical; settings: Ki compared with C646

Molecule: CC1=NN(c2ccc(C(N)=O)cc2)C(=O)C1=Cc1ccc(-c2cc(C)c(C)cc2[N+](=O)[O-])o1 [Compound 6a]
p300 HAT inhibition, in words (p300 HAT): well tolerated

Molecule: CC1=NN(c2cccc(C(=O)O)c2)C(=O)C1=Cc1ccc(-c2cc(C)c(C)cc2[N+](=O)[O-])o1 [Compound 6e]
p300 HAT inhibition, in words (p300 HAT): well tolerated

Molecule: CC1=NN(c2ccc(S(=O)(=O)O)cc2)C(=O)C1=Cc1ccc(-c2cc(C)c(C)cc2[N+](=O)[O-])o1 [Compound 6f]
p300 HAT inhibition, in words (p300 HAT): well tolerated

Molecule: CC1=NN(c2ccc(S(N)(=O)=O)cc2)C(=O)C1=Cc1ccc(-c2cc(C)c(C)cc2[N+](=O)[O-])o1 [Compound 6g]
p300 HAT inhibition, in words (p300 HAT): well tolerated

weakening of p300 inhibitory potency compared with C646 (p300 HAT; relative IC50 referenced to C646): > 15 fold
Molecule: COC(=O)c1ccc(N2N=C(C)C(=Cc3ccc(-c4cc(C)c(C)cc4[N+](=O)[O-])o3)C2=O)cc1 [Compound 6h]

Molecule: COC(=O)c1cccc(N2N=C(C)C(=Cc3ccc(-c4cc(C)c(C)cc4[N+](=O)[O-])o3)C2=O)c1 [Compound 6i]
p300 HAT inhibition, in words (p300 HAT): well tolerated

p300 HAT inhibition, in words (p300 HAT): substantial reduction in potency
Molecule: CC1=NN(c2ccc(C(=O)O)cc2)C(=O)C1=Cc1ccc(-c2cc(C)c(C)cc2CO)o1 [Compound 6l]

inhibition of Rtt109 [2]: less than 10%
increase of apparent Ki versus wild type p300 (p300 HAT mutant W1466F): 7 fold
increase of apparent Ki versus wild type p300 (p300 HAT mutant R1410A): at least 2 fold
inhibition of PCAF [4]: less than 10%
inhibition of serotonin N-acetyltransferase [5]: less than 10%
IC50 (melanoma line WM983A; read-out: IC50 for 3H-thymidine incorporation): 10 to 20 µM
increase of apparent Ki versus wild type p300 (p300 HAT mutant T1411A): at least 2 fold
thiol adduct formation with DTT or beta-mercaptoethanol [7]: no evidence of reaction
inhibition of GCN5 [8]: less than 10%
increase of apparent Ki versus wild type p300 (p300 HAT mutant Y1467F): at least 2 fold
inhibition of MOZ [9]: less than 10%
inhibition of Sas [10]: less than 10%
Molecule: CC1=NN(c2ccc(C(=O)O)cc2)C(=O)/C1=C\c1ccc(-c2cc(C)c(C)cc2[N+](=O)[O-])o1 [Compound C646]
3H-thymidine incorporation ([1]; C646 10 μM): capable of reducing; also recorded: Two out of three non-small cell lung adenocarcinoma cell lines demonstrate significant growth inhibition
global histone H3 acetylation (WM983A cells): dose-dependent reduction; also recorded: blocks H3 acetylation
basal acetylation levels of H3 and H4 ([3]; 25 μM, 1-3 h, H3K9ac, H4K12ac): slightly diminished; also recorded: reduces histone H3 and H4 acetylation levels
TSA-inducible acetylation of H3 and H4 ([3]; 25 μM, 1-3 h before TSA (33 nM, final 30 min)): virtually completely inhibits; also recorded: abrogates TSA-induced acetylation
cell cycle effect (WM35): G1-S cell cycle arrest; also recorded: decrease in %S phase
cell proliferation via 3H-thymidine incorporation (melanoma line WM983A; up to 20 μM): inhibits WM983A melanoma cell proliferation
cell cycle effect (WM983A): G1-S cell cycle arrest; also recorded: decrease in %S phase
3H-thymidine incorporation / cell proliferation [6]: not inhibited; also recorded: does not have a significant inhibitory effect
3H-thymidine incorporation (melanoma line WM35): quite susceptible
3H-thymidine incorporation (lung cancer line H23): quite susceptible

Molecule: COc1ccc(C(=O)C2=C3OC(C)(C)[C@@H](CC=C(C)C)C[C@@]34C[C@@H](CC=C(C)C)C(C)(C)[C@@](CC=C(C)C)(C2=O)C4=O)cc1O [LTK14]
Ki (p300/CBP HAT [11]; ref Mantelingu et al., 2007, Arif et al., 2009): 5.1 µM
fold weaker than C646 (p300/CBP HAT [12]): about 12 fold

Molecule: CC(=O)N[C@@H](CCCCNC(=O)CSCCNC(=O)CCNC(=O)[C@H](O)C(C)(C)COP(=O)(O)OP(=O)(O)OC[C@H]1O[C@@H](n2cnc3c(N)ncnc32)[C@H](O)[C@@H]1OP(=O)(O)O)C(N)=O [Lys-CoA]
Ki (p300/CBP HAT [11]; ref Lau et al., 2000): 0.02 µM
fold more potent than C646 (p300/CBP HAT [12]): 20 fold

Molecule: CC(/C=C/C(=O)NO)=C\[C@@H](C)C(=O)c1ccc(N(C)C)cc1 [TSA, trichostatin A, reference compound]
H3 and H4 acetylation after HDAC inhibitor ([3]; TSA 33 nM, 30 min): increased H3 and H4 acetylation

p300 HAT inhibition, in words (p300 HAT): lack p300 inhibitory properties
Molecule: Ac-Asp-Asp-Asp-Asp-Tat [Ac-DDDD-Tat, reference compound]
3H-thymidine incorporation, control compounds [1]: no effects
